# The M2OR odorant receptor database
# Assays:
# Settings in all cases: stereoisomer not certain
# Or1m1 (Mus musculus) = target: T1, Or1m1 (Mus musculus) (UniProt Q8VFM9)
# T1 sequence (whole entry): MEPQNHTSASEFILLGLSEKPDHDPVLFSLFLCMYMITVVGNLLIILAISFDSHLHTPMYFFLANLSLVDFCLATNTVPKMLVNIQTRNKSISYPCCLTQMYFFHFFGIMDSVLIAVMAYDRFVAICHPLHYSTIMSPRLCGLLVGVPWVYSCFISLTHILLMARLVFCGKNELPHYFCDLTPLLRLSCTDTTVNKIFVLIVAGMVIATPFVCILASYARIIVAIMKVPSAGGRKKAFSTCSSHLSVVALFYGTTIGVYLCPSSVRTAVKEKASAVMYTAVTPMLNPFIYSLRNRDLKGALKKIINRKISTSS
# How it was run: (§1)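 Transient luciferase assays in mammalian cell lines were common, though methods varied by source. The values come from published papers and their supplementary material, with extra details from the original authors when needed. Responsive refers to a measured signal the original authors judged statistically different from baseline, and non-responsive (inactive) to the remainder.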
# Or2c1 (Mus musculus) = target: T2, Or2c1 (Mus musculus) (UniProt P23275)
# T2 sequence (whole entry): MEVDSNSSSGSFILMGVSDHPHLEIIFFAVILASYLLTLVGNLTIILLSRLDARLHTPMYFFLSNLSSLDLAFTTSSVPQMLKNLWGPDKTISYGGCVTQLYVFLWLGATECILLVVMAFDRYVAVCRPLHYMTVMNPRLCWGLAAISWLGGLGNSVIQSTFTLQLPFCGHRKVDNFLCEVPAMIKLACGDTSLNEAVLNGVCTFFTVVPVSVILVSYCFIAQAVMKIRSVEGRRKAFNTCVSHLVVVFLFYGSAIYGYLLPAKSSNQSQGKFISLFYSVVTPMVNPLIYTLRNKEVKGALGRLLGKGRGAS
# How it was run: as §1
# Or5ar1 (Mus musculus) = target: T3, Or5ar1 (Mus musculus) (UniProt Q8VGS3)
# T3 sequence (whole entry): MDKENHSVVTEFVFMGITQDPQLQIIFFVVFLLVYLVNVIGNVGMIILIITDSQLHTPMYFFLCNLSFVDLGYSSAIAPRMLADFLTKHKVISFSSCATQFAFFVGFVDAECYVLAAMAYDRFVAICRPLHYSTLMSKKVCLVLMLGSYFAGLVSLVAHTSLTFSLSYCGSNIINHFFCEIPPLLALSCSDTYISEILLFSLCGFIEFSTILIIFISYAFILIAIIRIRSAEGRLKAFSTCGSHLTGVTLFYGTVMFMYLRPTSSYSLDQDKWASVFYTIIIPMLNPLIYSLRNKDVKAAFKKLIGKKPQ
# How it was run: as §1
# Or5p80 (Mus musculus) = target: T4, Or5p80 (Mus musculus) (UniProt Q8VG42)
# T4 sequence (whole entry): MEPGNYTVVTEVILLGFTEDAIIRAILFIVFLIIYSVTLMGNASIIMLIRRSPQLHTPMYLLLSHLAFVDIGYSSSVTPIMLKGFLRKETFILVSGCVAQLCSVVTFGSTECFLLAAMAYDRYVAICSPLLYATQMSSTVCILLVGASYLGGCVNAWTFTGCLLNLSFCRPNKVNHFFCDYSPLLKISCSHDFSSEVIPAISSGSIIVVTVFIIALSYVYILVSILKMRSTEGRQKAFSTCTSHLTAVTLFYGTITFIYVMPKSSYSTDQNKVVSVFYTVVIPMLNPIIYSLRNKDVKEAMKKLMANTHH
# How it was run: as §1
# Or7a40 (Mus musculus) = target: T5, Or7a40 (Mus musculus) (UniProt Q9JHB2)
# T5 sequence (whole entry): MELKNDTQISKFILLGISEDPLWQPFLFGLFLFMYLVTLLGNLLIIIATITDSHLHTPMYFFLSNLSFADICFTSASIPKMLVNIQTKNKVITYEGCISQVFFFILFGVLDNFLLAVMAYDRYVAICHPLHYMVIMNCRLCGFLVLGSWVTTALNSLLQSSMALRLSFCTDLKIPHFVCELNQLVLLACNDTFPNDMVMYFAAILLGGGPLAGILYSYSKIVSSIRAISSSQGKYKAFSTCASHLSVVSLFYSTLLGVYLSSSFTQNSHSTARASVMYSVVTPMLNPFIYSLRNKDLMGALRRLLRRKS
# How it was run: as §1
# Or10j5 (Mus musculus) = target: T6, Or10j5 (Mus musculus) (UniProt Q62007)
# T6 sequence (whole entry): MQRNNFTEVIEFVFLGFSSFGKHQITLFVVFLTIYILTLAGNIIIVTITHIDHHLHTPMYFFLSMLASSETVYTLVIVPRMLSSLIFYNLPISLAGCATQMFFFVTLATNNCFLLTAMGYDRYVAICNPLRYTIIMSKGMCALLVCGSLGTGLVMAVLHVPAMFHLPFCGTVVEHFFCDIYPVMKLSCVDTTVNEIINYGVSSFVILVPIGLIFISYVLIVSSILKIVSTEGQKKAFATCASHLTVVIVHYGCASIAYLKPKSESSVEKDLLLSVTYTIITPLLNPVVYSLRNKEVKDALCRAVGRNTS
# How it was run: as §1
# Or5p57 (Mus musculus) = target: T7, Or5p57 (Mus musculus) (UniProt Q8VEZ0)
# T7 sequence (whole entry): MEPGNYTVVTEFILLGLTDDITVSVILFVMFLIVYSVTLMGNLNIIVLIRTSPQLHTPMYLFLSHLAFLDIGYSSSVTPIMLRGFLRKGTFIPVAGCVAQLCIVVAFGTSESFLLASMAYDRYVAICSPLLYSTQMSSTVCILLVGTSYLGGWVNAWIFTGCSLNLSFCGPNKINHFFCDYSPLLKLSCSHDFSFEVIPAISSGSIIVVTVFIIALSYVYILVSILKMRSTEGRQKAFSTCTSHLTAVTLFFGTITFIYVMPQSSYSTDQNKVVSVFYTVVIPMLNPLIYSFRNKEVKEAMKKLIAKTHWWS
# How it was run: as §1
# 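Note: active if original authors judged signal statistically different from baseline.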
structure (smiles),measurement,setting,value
CCCCCCC(C)=O,odorant receptor agonist call,Or1m1 (Mus musculus),inactive
same,odorant receptor agonist call,Or2c1 (Mus musculus),inactive
same,odorant receptor agonist call,Or5ar1 (Mus musculus),inactive
same,odorant receptor agonist call,Or5p80 (Mus musculus),inactive
same,odorant receptor agonist call,Or7a40 (Mus musculus),inactive
CCCCCC=O,odorant receptor agonist call,Or1m1 (Mus musculus),inactive
same,odorant receptor agonist call,Or2c1 (Mus musculus),inactive
same,odorant receptor agonist call,Or5ar1 (Mus musculus),inactive
same,odorant receptor agonist call,Or5p80 (Mus musculus),inactive
same,odorant receptor agonist call,Or7a40 (Mus musculus),inactive
CCC(=O)O,odorant receptor agonist call,Or1m1 (Mus musculus),inactive
same,odorant receptor agonist call,Or2c1 (Mus musculus),inactive
same,odorant receptor agonist call,Or5ar1 (Mus musculus),inactive
same,odorant receptor agonist call,Or5p80 (Mus musculus),inactive
same,odorant receptor agonist call,Or7a40 (Mus musculus),inactive
CCCCC(=O)CC,odorant receptor agonist call,Or1m1 (Mus musculus),inactive
same,odorant receptor agonist call,Or2c1 (Mus musculus),inactive
same,odorant receptor agonist call,Or5ar1 (Mus musculus),inactive
same,odorant receptor agonist call,Or5p80 (Mus musculus),inactive
same,odorant receptor agonist call,Or7a40 (Mus musculus),inactive
O=C1Cc2ccccc2O1,odorant receptor agonist call,Or1m1 (Mus musculus),inactive
same,odorant receptor agonist call,Or2c1 (Mus musculus),active
same,odorant receptor agonist call,Or5ar1 (Mus musculus),inactive
same,odorant receptor agonist call,Or5p80 (Mus musculus),inactive
same,odorant receptor agonist call,Or7a40 (Mus musculus),inactive
O=C([O-])CCCCC(=O)[O-].[H+].[H+],odorant receptor agonist call,Or10j5 (Mus musculus),inactive
same,odorant receptor agonist call,Or5p57 (Mus musculus),inactive
O=C(O)CCCBr,odorant receptor agonist call,Or10j5 (Mus musculus),inactive
same,odorant receptor agonist call,Or5p57 (Mus musculus),inactive
CCCCCCOC(C)=O,odorant receptor agonist call,Or1m1 (Mus musculus),inactive
same,odorant receptor agonist call,Or2c1 (Mus musculus),inactive
same,odorant receptor agonist call,Or5ar1 (Mus musculus),inactive
same,odorant receptor agonist call,Or5p80 (Mus musculus),inactive
same,odorant receptor agonist call,Or7a40 (Mus musculus),inactive
Cc1c(C)c(C)c(C=O)c(C)c1C,odorant receptor agonist call,Or1m1 (Mus musculus),inactive
same,odorant receptor agonist call,Or5ar1 (Mus musculus),inactive
CCC=CCCCCC=O,odorant receptor agonist call,Or1m1 (Mus musculus),inactive
same,odorant receptor agonist call,Or5ar1 (Mus musculus),inactive
CCCCCOC(=O)CCC,odorant receptor agonist call,Or1m1 (Mus musculus),inactive
same,odorant receptor agonist call,Or5ar1 (Mus musculus),inactive
CCC(C)O (configuration not stated),odorant receptor agonist call,Or1m1 (Mus musculus),inactive
same,odorant receptor agonist call,Or5ar1 (Mus musculus),inactive
CC=CC(=O)C1=C(C)CCCC1(C)C,odorant receptor agonist call,Or1m1 (Mus musculus),inactive
same,odorant receptor agonist call,Or5ar1 (Mus musculus),inactive
CCCCCC(C)O (configuration not stated),odorant receptor agonist call,Or1m1 (Mus musculus),inactive
same,odorant receptor agonist call,Or5ar1 (Mus musculus),inactive
C1CCOC1,odorant receptor agonist call,Or1m1 (Mus musculus),inactive
same,odorant receptor agonist call,Or5ar1 (Mus musculus),inactive
O=C(OCc1ccccc1)c1ccccc1O,odorant receptor agonist call,Or1m1 (Mus musculus),inactive
same,odorant receptor agonist call,Or5ar1 (Mus musculus),inactive
CCCCCCC(C)O (configuration not stated),odorant receptor agonist call,Or1m1 (Mus musculus),inactive
same,odorant receptor agonist call,Or5ar1 (Mus musculus),inactive
CC(C)=C1CCC(C)CC1=O (configuration not stated),odorant receptor agonist call,Or1m1 (Mus musculus),inactive
same,odorant receptor agonist call,Or5ar1 (Mus musculus),inactive
CC(=O)OCCc1ccccc1,odorant receptor agonist call,Or1m1 (Mus musculus),inactive
same,odorant receptor agonist call,Or5ar1 (Mus musculus),inactive
C=C(C)C1CCC2(C)OC2C1 (configuration not stated),odorant receptor agonist call,Or1m1 (Mus musculus),inactive
same,odorant receptor agonist call,Or5ar1 (Mus musculus),inactive
CCc1ccccc1O,odorant receptor agonist call,Or1m1 (Mus musculus),inactive
same,odorant receptor agonist call,Or5ar1 (Mus musculus),inactive
Cc1ccccc1OC(=O)C(C)C,odorant receptor agonist call,Or1m1 (Mus musculus),inactive
same,odorant receptor agonist call,Or5ar1 (Mus musculus),inactive
